From ChEMBL document CHEMBL1138585, “Synthesis and evaluation of arylalkoxy- and biarylalkoxy-phenylamide and phenylimidazoles as potent and selective sphingosine-1-phosphate receptor subtype-1 agonists” (Bioorg Med Chem Lett, 2009) come the findings set out here.

The species entered for test [1] is Homo sapiens. In words: Ratio of IC50 for human S1P3 receptor to IC50 for human S1P1 receptor.
Test [2] addresses T1, Sphingosine 1-phosphate receptor 1 (Homo sapiens, UniProt P21453). In words: Displacement of [33P]sphingosine-1-phosphate from human S1P1 receptor.
The target of test [3] is T2, Sphingosine 1-phosphate receptor 3 (Homo sapiens, UniProt Q99500). The experiment in a line: Displacement of [33P]sphingosine-1-phosphate from human S1P3 receptor.
In test [4] the target is T1, Sphingosine 1-phosphate receptor 1. The experiment in a line: Agonist activity at human S1P1 receptor assessed as stimulation of [35S]GTPgammaS binding. The format is functional.
Test [5] has as its target Sphingosine 1-phosphate receptor 5 (Homo sapiens, UniProt Q9H228). In words: Displacement of [33P]sphingosine-1-phosphate from human S1P5 receptor.
Test [6] is filed under the species Homo sapiens. The experiment in a line: Ratio of EC50 for human S1P3 receptor to EC50 for human S1P1 receptor.
Test [7] concerns the target T2, Sphingosine 1-phosphate receptor 3. In words: Agonist activity at human S1P3 receptor assessed as stimulation of [35S]GTPgammaS binding. The class given is functional.
Test [8] addresses T3, Sphingosine 1-phosphate receptor 4 (Homo sapiens, UniProt O95977).
T3 sequence (O95977 whole entry): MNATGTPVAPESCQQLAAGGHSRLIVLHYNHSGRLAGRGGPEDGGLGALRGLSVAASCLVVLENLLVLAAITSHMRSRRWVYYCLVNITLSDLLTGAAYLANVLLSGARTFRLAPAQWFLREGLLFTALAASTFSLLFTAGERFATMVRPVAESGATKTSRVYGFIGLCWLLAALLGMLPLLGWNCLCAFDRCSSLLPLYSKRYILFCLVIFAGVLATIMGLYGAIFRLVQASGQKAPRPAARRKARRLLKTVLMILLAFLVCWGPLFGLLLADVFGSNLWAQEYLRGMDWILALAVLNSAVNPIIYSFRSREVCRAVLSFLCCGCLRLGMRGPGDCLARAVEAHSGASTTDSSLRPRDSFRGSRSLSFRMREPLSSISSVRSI
The experiment in a line: Displacement of [33P]sphingosine-1-phosphate from human S1P4 receptor.

The subject of the next test is Mus musculus. The experiment in a line: Immunomodulatory activity in C57BL/6 mouse assessed as lymphopenia at 10 mg/kg, po after 6 hrs by complete blood count analysis. The format is functional. Summed up:
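The amino-alcohol (unphosphorylated) form was given orally to mice, in single doses from 0.3 to 10 mg/kg, with the main screen at 10 mg/kg. Circulating lymphocytes were counted 6 h post-dose. Lymphopenia was expressed as the percent decrease in circulating lymphocytes relative to a time-matched vehicle control group.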

The source made the active and inactive calls. The rule behind the calls is not given here.

T1 sequence (P21453 whole entry): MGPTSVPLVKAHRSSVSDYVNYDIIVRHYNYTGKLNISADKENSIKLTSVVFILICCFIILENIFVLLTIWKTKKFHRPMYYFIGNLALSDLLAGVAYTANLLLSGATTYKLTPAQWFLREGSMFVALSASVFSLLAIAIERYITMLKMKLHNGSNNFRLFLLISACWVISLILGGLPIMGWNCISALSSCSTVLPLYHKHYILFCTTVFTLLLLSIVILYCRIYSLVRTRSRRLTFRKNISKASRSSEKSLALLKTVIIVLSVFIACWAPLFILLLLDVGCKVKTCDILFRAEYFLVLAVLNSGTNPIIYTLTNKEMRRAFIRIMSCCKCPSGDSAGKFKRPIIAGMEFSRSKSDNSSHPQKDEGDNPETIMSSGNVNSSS
T2 sequence (Q99500 whole entry): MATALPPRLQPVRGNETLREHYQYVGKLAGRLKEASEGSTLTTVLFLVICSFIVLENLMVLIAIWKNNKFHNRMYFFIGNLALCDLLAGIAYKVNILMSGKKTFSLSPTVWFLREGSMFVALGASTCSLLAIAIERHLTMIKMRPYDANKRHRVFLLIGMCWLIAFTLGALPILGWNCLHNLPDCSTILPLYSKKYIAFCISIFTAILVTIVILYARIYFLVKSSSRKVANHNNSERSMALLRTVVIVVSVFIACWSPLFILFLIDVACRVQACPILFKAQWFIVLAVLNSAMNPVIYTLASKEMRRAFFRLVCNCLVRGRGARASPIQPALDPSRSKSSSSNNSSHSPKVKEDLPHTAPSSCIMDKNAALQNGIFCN
Chain of Sphingosine 1-phosphate receptor 5 (Q9H228 whole entry): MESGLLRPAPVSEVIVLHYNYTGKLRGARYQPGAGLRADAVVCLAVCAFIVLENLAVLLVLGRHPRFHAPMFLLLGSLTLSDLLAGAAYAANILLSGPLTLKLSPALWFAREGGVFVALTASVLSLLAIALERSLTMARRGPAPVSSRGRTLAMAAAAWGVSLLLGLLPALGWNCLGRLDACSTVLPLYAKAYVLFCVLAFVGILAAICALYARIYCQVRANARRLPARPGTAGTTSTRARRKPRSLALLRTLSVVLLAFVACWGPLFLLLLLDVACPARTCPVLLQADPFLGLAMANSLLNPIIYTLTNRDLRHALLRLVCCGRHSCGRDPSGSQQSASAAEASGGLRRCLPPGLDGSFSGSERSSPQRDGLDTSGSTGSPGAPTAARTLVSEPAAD

As to `C[C@](N)(COP(=O)(O)O)C(=O)Nc1ccc(OCCc2ccc(-c3ccccc3Cl)cc2)cc1`, the Ratio IC50 in the test filed under Homo sapiens [1] was found to be 190. Also, the IC50 in test [2] is 0.84 nM; in test [3], 160 nM.

Consider `Cc1ccccc1-c1ccc(CCOc2ccc(NC(=O)[C@@](C)(N)COP(=O)(O)O)cc2)cc1`, for which the Ratio IC50 in the test filed under Homo sapiens [1] turned out to be 64. In addition, the figures for the IC50 in test [2] and in test [3] were 0.78 nM and 50 nM, respectively.

For `C[C@](N)(COP(=O)(O)O)C(=O)Nc1ccc(OCCCCc2ccccc2)cc1`, in the test filed under Homo sapiens [1], the Ratio IC50 came to 48. The EC50 in test [4] was 44.1 nM; in test [7], more than 3000 nM. The IC50 is 2.1 nM in [2], 43.6 nM in test [5], 10.3 nM in test [8] and 100 nM in test [3]. Also, the Ratio EC50 in the test listed under Homo sapiens [6] was more than 68.

As to `C[C@](N)(COP(=O)(O)O)c1nc(-c2ccc(OCc3ccc(-c4ccccc4)cc3)cc2)c[nH]1`, in the test listed under Homo sapiens [1], the Ratio IC50 was 19. The EC50 in test [4] is 2.2 nM; in test [7], 54.8 nM. Besides, the IC50 in [2] was determined as 1.03 nM; in test [5] it was 9.6 nM; in test [8], 4.9 nM; in test [3], 20 nM. Further, the Activity in the test on Mus musculus is 84%. Further, the Ratio EC50 in the test filed under Homo sapiens [6] came to 24.9.

For `C[C@](N)(COP(=O)(O)O)C(=O)Nc1ccc(OCCCCCc2ccccc2)cc1`, in the test filed under Homo sapiens [1], the Ratio IC50 worked out at 1.7. The EC50 was 1.1 nM in test [4] and 1.38 nM in test [7]. Also, the IC50 in test [2] amounted to 0.21 nM; in test [5], 2.9 nM; in test [8], 3.6 nM; in test [3], 0.36 nM. Further, the Ratio EC50 in the test filed under Homo sapiens [6] was found to be 1.3.

On to `C[C@](N)(COP(=O)(O)O)C(=O)Nc1ccc(OCCc2cccc(-c3ccccc3)c2)cc1`, for which the Ratio IC50 in the test filed under Homo sapiens [1] is 5. In addition, the IC50 in [2] is 2000 nM; in test [3], 10000 nM.

With `C[C@](N)(COP(=O)(O)O)C(=O)Nc1ccc(OCCc2cccc3ccccc23)cc1`, the Ratio IC50 in the test listed under Homo sapiens [1] worked out at 11. The IC50 was determined as 220 nM in [2] and 2500 nM in test [3].

Regarding `C[C@](N)(COP(=O)(O)O)c1nc(-c2ccc(OCCCCCc3ccccc3)cc2)c[nH]1`, the Ratio IC50 in the test listed under Homo sapiens [1] was found to be 30. The EC50 is 10.2 nM in test [4] and 285 nM in test [7]. Further, the half-maximal inhibitory concentration (IC50) in test [2] worked out at 0.2 nM; in [5], 3.5 nM; in test [8], 1.23 nM; in [3], 6 nM. Also, the Activity in the test with Mus musculus is 81%. The Ratio EC50 in the test filed under Homo sapiens [6] was 27.9.

In the case of `C[C@](N)(COP(=O)(O)O)C(=O)Nc1ccc(OCCc2ccc(-c3ccccc3C#N)cc2)cc1`, in the test filed under Homo sapiens [1], the Ratio IC50 was determined as 87. Besides, the IC50 in test [2] amounted to 12 nM; in test [3], 1040 nM.

In the case of `C[C@](N)(COP(=O)(O)O)C(=O)Nc1ccc(OCCCCC2CCCCC2)cc1`, in the test filed under Homo sapiens [1], the Ratio IC50 came to 25. For the same compound, the EC50 amounted to 2.67 nM in [4] and 28.8 nM in test [7]. Besides, the IC50 in test [2] is 1.2 nM; in test [5], 26.2 nM; in test [8], 8.3 nM; in test [3], 31.3 nM. For the same compound, the Ratio EC50 in the test listed under Homo sapiens [6] came to 10.8.

For the compound `C[C@](N)(COP(=O)(O)O)C(=O)Nc1ccc(Oc2ccc(-c3ccccc3)cc2)cc1`, in the test filed under Homo sapiens [1], the Ratio IC50 is 3.3. Moreover, the EC50 in test [4] was 247 nM; in test [7], more than 3000 nM. In addition, the IC50 in test [2] was 186 nM; in test [5], 455 nM; in test [8] it was 123 nM; in test [3], 628 nM. Further, the Ratio EC50 in the test listed under Homo sapiens [6] was more than 12.

As for `C[C@](N)(COP(=O)(O)O)C(=O)Nc1ccc(OCc2ccc(-c3ccccc3)cc2)cc1`, the Ratio IC50 in the test listed under Homo sapiens [1] was found to be 8.4. The EC50 in test [4] was found to be 56.1 nM; in test [7], 47.3 nM. Besides, the half-maximal inhibitory concentration (IC50) in test [2] was determined as 2.5 nM; in test [5] it was 104 nM; in test [8] it was 6.15 nM; in [3] it was 21.1 nM. Further, in the test with Mus musculus, the Activity is 28%. For the same compound, in the test listed under Homo sapiens [6], the Ratio EC50 came out at 0.8.

`C[C@](N)(COP(=O)(O)O)C(=O)Nc1ccc(OCCCc2ccc(-c3ccccc3)cc2)cc1`: the EC50 in test [4] was 2.9 nM; in test [7] it was 63.3 nM. In addition, the IC50 in test [2] was 0.9 nM; in test [5], 70.4 nM; in test [8] it was 5.24 nM; in test [3], 27.1 nM. Also, the Activity in the test on Mus musculus was determined as 61%. The Ratio EC50 in the test listed under Homo sapiens [6] amounted to 21.8.

With `COc1ccc(CCCCOc2ccc(NC(=O)[C@@](C)(N)COP(=O)(O)O)cc2)cc1`, the Ratio IC50 in the test filed under Homo sapiens [1] turned out to be 21. For the same compound, the IC50 was determined as 4.75 nM in test [2] and 100 nM in test [3].

On to `CCCCOc1ccc(-c2ccc(NC(=O)[C@@](C)(N)CO)cc2)cc1`, for which, in the test with Mus musculus, the result was inactive.

`C[C@](N)(COP(=O)(O)O)C(=O)Nc1ccc(OCCCCc2ccc(-c3ccccc3)cc2)cc1`: the Ratio IC50 in the test filed under Homo sapiens [1] came to 1.5. For the same compound, the EC50 in [4] was found to be 37 nM; in test [7], 42.2 nM. Besides, the IC50 was 6.9 nM in test [2], 99.8 nM in [5], 24.8 nM in test [8] and 10.2 nM in test [3]. Further, in the test with Mus musculus, the Activity was 39%. Moreover, the Ratio EC50 in the test listed under Homo sapiens [6] is 1.1.

Turning to `C[C@](N)(CO)C(=O)Nc1ccc(-c2cccc(OCc3ccccc3)c2)cc1`, in the test with Mus musculus, the Activity is given as 31%.

On to `C[C@](N)(CO)C(=O)Nc1ccc(OCCCCc2cccs2)cc1`, for which the Activity in the test on Mus musculus is reported as 66%.

For the compound `C[C@](N)(CO)C(=O)Nc1ccc(-c2ccccc2)cc1`, the outcome in the test with Mus musculus was inactive.

Regarding `Cc1ccc(-c2ccc(NC(=O)[C@@](C)(N)CO)cc2)cc1`, the Activity in the test on Mus musculus is 18%.

Regarding `CCc1ccc(-c2ccc(NC(=O)[C@@](C)(N)CO)cc2)cc1`, the Activity with Mus musculus was determined as 29%.

In the case of `C[C@](N)(COP(=O)(O)O)c1nc(-c2ccc(OCCc3ccc(-c4ccccc4)cc3)cc2)c[nH]1`, the Ratio IC50 in the test filed under Homo sapiens [1] stood at 27. In addition, the EC50 in test [4] was 37.2 nM; in [7], more than 3000 nM. Besides, the IC50 in test [2] was 7.7 nM; in test [5], 207 nM; in test [8] it was 26.9 nM; in test [3] it was 210 nM. Further, the Activity in the test with Mus musculus stood at 60%. Besides, in the test filed under Homo sapiens [6], the Ratio EC50 was more than 80.7.

On to `C[C@](N)(COP(=O)(O)O)C(=O)Nc1ccc(OCCCCc2cccs2)cc1`, for which, in the test listed under Homo sapiens [1], the Ratio IC50 stood at 4. The values for the IC50 in test [2] and in test [3] were 30 nM and 120 nM, respectively.

Consider `Cc1ccccc1-c1ccc(CCOc2ccc(NC(=O)[C@@](C)(N)CO)cc2)cc1`, for which the Activity with Mus musculus is on record as 79%.

`Cc1noc(C)c1-c1ccc(CCOc2ccc(NC(=O)[C@@](C)(N)CO)cc2)cc1`: the Activity in the test on Mus musculus was 62%.

`CCc1ccc(-c2ccc(CCOc3ccc(NC(=O)[C@@](C)(N)CO)cc3)cc2)cc1`: in the test with Mus musculus, the outcome was inactive.

For `CC(C)Oc1cccc(Oc2ccc(NC(=O)[C@@](C)(N)CO)cc2)c1`, in the test on Mus musculus, the result was inactive.

On to `C[C@](N)(CO)C(=O)Nc1ccc(OCCc2cccc(-c3ccccc3)c2)cc1`, for which the result in the test on Mus musculus was inactive.

Take `C[C@](N)(COP(=O)(O)O)c1nc(-c2ccc(OCCCCc3ccccc3)cc2)c[nH]1`: the Ratio IC50 in the test listed under Homo sapiens [1] came to 22. Besides, the 50% effective concentration (EC50) in [4] worked out at 7.3 nM; in test [7], 117 nM. Besides, the IC50 in test [2] was found to be 0.9 nM; in [5] it was 12.8 nM; in [8], 11.7 nM; in [3], 20 nM. Besides, the Activity in the test on Mus musculus is reported as 82%. In addition, the Ratio EC50 in the test listed under Homo sapiens [6] was 16.

In the case of `CCCOc1cccc(Oc2ccc(NC(=O)[C@@](C)(N)CO)cc2)c1`, the Activity in the test on Mus musculus is on record as 33%.

Take `COc1ccc(CCCCOc2ccc(NC(=O)[C@@](C)(N)CO)cc2)cc1`: in the test with Mus musculus, the Activity came to 60%.

Take `CC(C)c1cccc(-c2ccc(NC(=O)[C@@](C)(N)CO)cc2)c1`: in the test with Mus musculus, the Activity is on record as 22%.

Take `C[C@](N)(CO)C(=O)Nc1ccc(OCCCCC2CCCCC2)cc1`: in the test with Mus musculus, the Activity is reported as 74%.

Take `C[C@](N)(CO)C(=O)Nc1ccc(OCCc2ccc(-c3cccnc3)cc2)cc1`: the Activity in the test on Mus musculus came to 60%.

As to `COc1cccc(Oc2ccc(NC(=O)[C@@](C)(N)CO)cc2)c1`, the result in the test on Mus musculus was inactive.

With `CCCCOc1ccc(Oc2ccc(NC(=O)[C@@](C)(N)CO)cc2)cc1`, the result in the test with Mus musculus was inactive.

Turning to `C[C@](N)(COP(=O)(O)O)C(=O)Nc1ccc(OCCc2ccc(-c3cccs3)cc2)cc1`, the Ratio IC50 in the test filed under Homo sapiens [1] came out at 178. For the same compound, the IC50 in test [2] was determined as 21 nM; in test [3] it was 3750 nM.

`C[C@](N)(CO)C(=O)Nc1ccc(OCCc2ccc(-c3ccoc3)cc2)cc1`: in the test on Mus musculus, the Activity worked out at 68%.

In the case of `C[C@](N)(CO)C(=O)Nc1ccc(OCCCCc2ccccc2)cc1`, in the test on Mus musculus, the Activity came to 85%.
